Laboratory results published in ChEMBL document CHEMBL1629587, “Discovery of a small-molecule inhibitor of {beta}-1,6-glucan synthesis” (2009).
≈ marks a conversion by molar mass, not a printed value. Calls of active or inactive are those of the source. The calls are words filed in the database; no cut-off is given here. Starred links: 1 amine or outer side, 2 acyl side, 3 side chain; linkers in the order of their positions; H or OH if unused. Positions of bridges follow the written chain, without caps; N, C: chain ends. Non-standard residues stand in square brackets, D forms with d. Residues, ends and D or L forms follow the SMILES beside them. *: point of attachment. Orn(4R-OH,5R-OH) = O=C([C@H](C[C@@H](O)[C@@H](O)N[*:3])N[*:1])[*:2]; hTyr(3S-OH,4S-OH) = N[C@H](C(=O)O)[C@H](O)[C@@H](O)c1ccc(O)cc1; Pro(3S-OH,4S-Me) = C[C@H]1CN[C@H](C(=O)O)[C@H]1O; Palmitoyl = CCCCCCCCCCCCCCCC(=O)*; Hyp = O=C(O)[C@@H]1C[C@@H](O)CN1

How the values were obtained:
Saccharomyces cerevisiae [1] = assay: Fungicidal activity against Saccharomyces cerevisiae AY-10-R15 mutant after 24 hrs by microdilution method; type: functional; conditions: AY-10-R15, 24 h
Saccharomyces cerevisiae [2] = assay: […] activity against Saccharomyces cerevisiae AY-10 transformed with pRS416-13 carrying ADP1 gene after 24 hrs by microdilution method; type: functional; conditions: AY-10, 24 h
Saccharomyces cerevisiae [3] = assay: Fungicidal activity against Saccharomyces cerevisiae AY-10-R11 mutant after 24 hrs by microdilution method; type: functional; conditions: AY-10-R11, 24 h
Saccharomyces cerevisiae [4] = assay: Fungicidal activity against Saccharomyces cerevisiae AY-10-R16 mutant after 24 hrs by microdilution method; type: functional; conditions: AY-10-R16, 24 h
Saccharomyces cerevisiae [5] = assay: […] activity against Saccharomyces cerevisiae AY-10 transformed with empty vector pRS416 after 24 hrs by microdilution method; type: functional; conditions: AY-10, 24 h
Saccharomyces cerevisiae [6] = assay: […] activity against Saccharomyces cerevisiae AY-10 transformed with pRS416-31 carrying KRE6 gene after 24 hrs by microdilution method; type: functional; conditions: AY-10, 24 h
Saccharomyces cerevisiae [7] = assay: Fungicidal activity against Saccharomyces cerevisiae AY-10-R4 mutant after 24 hrs by microdilution method; type: functional; conditions: AY-10-R4, 24 h
Saccharomyces cerevisiae [8] = assay: […] activity against Saccharomyces cerevisiae AY-10 after 24 hrs by microdilution method; type: functional; conditions: AY-10, 24 h
Pichia kudriavzevii = assay: Antifungal activity against Candida krusei TIMM0269 after 24 hrs by microdilution method; type: functional; conditions: TIMM0269, 24 h
Outline: (§1)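 CLSI broth microdilution run at 30°C instead of standard temperature; starting inoculum 1 × 10^3 to 3 × 10^3 cells/ml; DMSO under 1% final. Endpoints: MIC-0 = lowest concentration giving an optically clear well; MIC-2 = 50% drop versus drug-free control in absorbance at 570 nm with alamar blue redox indicator, used because treated cells clump.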

Cryptococcus neoformans = assay: Antifungal activity against Cryptococcus neoformans ATCC 90112 after 24 hrs by microdilution method; type: functional; conditions: ATCC 90112, 24 h; outline: as §1
Nakaseomyces glabratus [9] = assay: Antifungal activity against Candida glabrata IFO0622 after 24 hrs by microdilution method; type: functional; conditions: IFO0622, 24 h; outline: as §1
Clavispora lusitaniae = assay: Antifungal activity against Candida lusitaniae ATCC 200951 after 24 hrs by microdilution method; type: functional; conditions: ATCC 200951, 24 h; outline: as §1
Candida parapsilosis = assay: Antifungal activity against Candida parapsilosis IFO1396 after 24 hrs by microdilution method; type: functional; conditions: Lodderomyces parapsilosis, IFO1396, 24 h; outline: as §1
Candida albicans [10] = assay: Antifungal activity against Candida albicans ATCC MYA-573 after 24 hrs by microdilution method; type: functional; conditions: ATCC MYA-573, 24 h; outline: as §1
Nakaseomyces glabratus [11] = assay: Antifungal activity against Candida glabrata ATCC 200918 after 24 hrs by microdilution method; type: functional; conditions: ATCC 200918, 24 h; outline: as §1
Aspergillus fumigatus = assay: Antifungal activity against Aspergillus fumigatus ATCC 36607 after 24 hrs by microdilution method; type: functional; conditions: ATCC 36607, 24 h; outline: as §1
Aspergillus flavus = assay: Antifungal activity against Aspergillus flavus ATCC 64025 after 24 hrs by microdilution method; type: functional; conditions: ATCC 64025, 24 h; outline: as §1
Aspergillus terreus = assay: Antifungal activity against Aspergillus terreus ATCC 28301 after 24 hrs by microdilution method; type: functional; conditions: ATCC 28301, 24 h; outline: as §1
Saccharomyces cerevisiae [12] = assay: Antifungal activity against Saccharomyces cerevisiae YPH500 after 24 hrs by microdilution method; type: functional; conditions: YPH500, 24 h
Outline: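 CLSI broth microdilution, incubated at 30°C, starting inoculum 1 × 10^3 to 3 × 10^3 cells/ml; drugs from DMSO, final DMSO below 1%. MIC-0 is the lowest concentration giving an optically clear well. MIC-2 is read with alamar blue as a 50% drop in A570 versus the drug-free control; both endpoints were recorded.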

Kluyveromyces marxianus = assay: Antifungal activity against Candida kefyr ATCC 46764 after 24 hrs by microdilution method; type: functional; conditions: ATCC 46764, 24 h; outline: as §1
Trichosporon asahii = assay: Antifungal activity against Trichosporon asahii ATCC 90039 after 24 hrs by microdilution method; type: functional; conditions: ATCC 90039, 24 h; outline: as §1
Candida tropicalis [13] = assay: Antifungal activity against Candida tropicalis TIMM0313 after 24 hrs by microdilution method; type: functional; conditions: TIMM0313, 24 h; outline: as §1
Candida albicans [14] = assay: Antifungal activity against Candida albicans ATCC 24433 after 24 hrs by microdilution method; type: functional; conditions: ATCC 24433, 24 h; outline: as §1
Candida tropicalis [15] = assay: Antifungal activity against Candida tropicalis ATCC 200956 after 24 hrs by microdilution method; type: functional; conditions: ATCC 200956, 24 h; outline: as §1
Saccharomyces cerevisiae [16] = assay: Inhibition of beta-1,6-Glucan synthesis in Saccharomyces cerevisiae AY-10 assessed as reduction in [14C]glucose incorporation at 0.039 to 0.625 ug/ml after 3 hrs; type: functional, organism-based; conditions: at 0.039 to 0.625 µg/mL
Outline: (§2)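 Exponentially growing cells in RPMI 1640 (absorbance ~0.6 at 595 nm) incubated at 30°C with drug plus [14C]glucose at 2 μCi/ml. Cells extracted twice with 3% NaOH at 80°C, then the insoluble material digested overnight at 30°C with Zymolyase 100T (1 mg/ml, pH 7.5). The soluble fraction was dialysed to remove β-1,3-glucan oligosaccharides, and the retained β-1,6-glucan was counted by scintillation. Read-out is percent change in incorporated radioactivity versus the drug-free control.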

Saccharomyces cerevisiae [17] = assay: Inhibition of beta-1,6-Glucan synthesis in Saccharomyces cerevisiae AY-10 assessed as reduction in [14C]glucose incorporation at 0.078 ug/ml after 3 hrs; type: functional, organism-based; conditions: at 0.078 µg/mL; outline: as §2
Saccharomyces cerevisiae [18] = assay: Inhibition of beta-1,6-Glucan synthesis assessed as reduction in [14C]glucose incorporation at 0.025 to 4 ug/ml after 1 hr; conditions: AY-10
Saccharomyces cerevisiae [19] = assay: Inhibition of beta-1,6-Glucan synthesis in Saccharomyces cerevisiae AY-10 assessed as reduction in [14C]glucose incorporation at 0.078 to 1.25 ug/ml after 3 hrs; type: functional, organism-based; conditions: at 0.078 to 1.25 µg/mL; outline: as §2
Saccharomyces cerevisiae [20] = assay: Inhibition of beta-1,6-Glucan synthesis in Saccharomyces cerevisiae AY-10 assessed as reduction in [14C]glucose incorporation at 0.078 ug/ml after 1 hr; type: functional, organism-based; conditions: at 0.078 µg/mL; outline: as §2
Saccharomyces cerevisiae [21] = assay: Inhibition of beta-1,3-Glucan synthesis in Saccharomyces cerevisiae AY-10 assessed as reduction in [14C]glucose incorporation at 0.039 to 0.625 ug/ml after 3 hrs; type: functional, organism-based
Outline: (§3)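 Exponential cells in RPMI 1640 at A595 about 0.6, pulse-labelled with [14C]glucose 2 μCi/ml plus drug at 30°C, sampled at 1 and 3 h. Cell wall fractionated: mannan from 3% NaOH extracts at 80°C by Fehling's reaction; residue digested with Zymolyase 100T (1 mg/ml), insoluble part = chitin; β-1,3-glucan = total glucan minus dialysed β-1,6-glucan. Scintillation counting; % change versus untreated.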

Saccharomyces cerevisiae [22] = assay: Inhibition of beta-1,6-Glucan synthesis in Saccharomyces cerevisiae AY-10 assessed as reduction in [14C]glucose incorporation at 0.078 to 1.25 ug/ml after 1 hr; type: functional, organism-based; conditions: at 0.078 to 1.25 µg/mL; outline: as §2
Nakaseomyces glabratus [23] = assay: Inhibition of beta-1,6-Glucan synthesis in Candida glabrata IFO0622 assessed as reduction in [14C]glucose incorporation at 0.025 to 4 ug/ml after 3 hrs; type: functional, organism-based; outline: as §2
Saccharomyces cerevisiae [24] = assay: Inhibition of beta-1,3-Glucan synthesis in Saccharomyces cerevisiae AY-10 assessed as reduction in [14C]glucose incorporation at 0.039 to 0.625 ug/ml after 1 hr; type: functional, organism-based; outline: as §3
Saccharomyces cerevisiae [25] = assay: Inhibition of beta-1,6-Glucan synthesis in Saccharomyces cerevisiae AY-10 assessed as reduction in [14C]glucose incorporation at 0.039 to 0.625 ug/ml after 1 hr; type: functional, organism-based; conditions: at 0.039 to 0.625 µg/mL; outline: as §2

Nc1nc(=O)[nH]cc1F [FLUCYTOSINE]
MIC (Saccharomyces cerevisiae [1]): 4 µg/mL (≈ 31 µM) | MIC (Saccharomyces cerevisiae [2]): 4 µg/mL (≈ 31 µM) | MIC (Saccharomyces cerevisiae [3]): 4 µg/mL (≈ 31 µM) | MIC (Saccharomyces cerevisiae [4]): 2 µg/mL (≈ 15.5 µM) | MIC (Saccharomyces cerevisiae [5]): 2 µg/mL (≈ 15.5 µM) | MIC (Saccharomyces cerevisiae [6]): 2 µg/mL (≈ 15.5 µM) | MIC (Saccharomyces cerevisiae [7]): 2 µg/mL (≈ 15.5 µM) | MIC (Saccharomyces cerevisiae [8]): 2 µg/mL (≈ 15.5 µM)

C[C@@H]1[C@H](O)[C@@H](C)/C=C/C=C/C=C/C=C/C=C/C=C/C=C/[C@H](O[C@@H]2O[C@H](C)[C@@H](O)[C@H](N)[C@@H]2O)C[C@@H]2O[C@](O)(C[C@@H](O)C[C@@H](O)[C@H](O)CC[C@@H](O)C[C@@H](O)CC(=O)O[C@H]1C)C[C@H](O)[C@H]2C(=O)O [AMPHOTERICIN B]
MIC (Saccharomyces cerevisiae [1]): 0.25 µg/mL (≈ 0.271 µM) | MIC (Saccharomyces cerevisiae [2]): 0.125 µg/mL (≈ 0.135 µM) | MIC (Saccharomyces cerevisiae [3]): 0.125 µg/mL (≈ 0.135 µM) | MIC (Saccharomyces cerevisiae [4]): 0.25 µg/mL (≈ 0.271 µM) | MIC (Saccharomyces cerevisiae [5]): 0.25 µg/mL (≈ 0.271 µM) | MIC (Saccharomyces cerevisiae [6]): 0.25 µg/mL (≈ 0.271 µM) | MIC (Saccharomyces cerevisiae [7]): 0.0625 µg/mL (≈ 0.0676 µM) | MIC (Saccharomyces cerevisiae [8]): 0.25 µg/mL (≈ 0.271 µM)

OC(Cn1cncn1)(Cn1cncn1)c1ccc(F)cc1F [FLUCONAZOLE]
MIC50 (Pichia kudriavzevii): > 64 µg/mL | MIC50 (Cryptococcus neoformans): 2 µg/mL (≈ 6.53 µM) | MIC50 (Nakaseomyces glabratus [9]): 2 µg/mL (≈ 6.53 µM) | MIC50 (Clavispora lusitaniae): 0.063 µg/mL (≈ 0.206 µM) | MIC50 (Candida parapsilosis): 1 µg/mL (≈ 3.27 µM) | MIC50 (Candida albicans [10]): > 64 µg/mL | MIC50 (Nakaseomyces glabratus [11]): 16 µg/mL (≈ 52.2 µM) | MIC50 (Aspergillus fumigatus): > 64 µg/mL | MIC50 (Aspergillus flavus): > 64 µg/mL | MIC50 (Aspergillus terreus): > 64 µg/mL | MIC50 (Saccharomyces cerevisiae [12]): 4 µg/mL (≈ 13.1 µM) | MIC50 (Kluyveromyces marxianus): 0.25 µg/mL (≈ 0.816 µM) | MIC50 (Trichosporon asahii): 4 µg/mL (≈ 13.1 µM) | MIC50 (Candida tropicalis [13]): 0.25 µg/mL (≈ 0.816 µM) | MIC50 (Candida albicans [14]): 0.25 µg/mL (≈ 0.816 µM) | MIC50 (Candida tropicalis [15]): 16 µg/mL (≈ 52.2 µM)

CCCCCCCCCCCCCCCC(=O)N[C@H]1C[C@@H](O)[C@@H](O)NC(=O)[C@@H]2[C@@H](O)[C@@H](C)CN2C(=O)[C@H]([C@@H](C)O)NC(=O)[C@H]([C@H](O)[C@@H](O)c2ccc(O)cc2)NC(=O)[C@@H]2C[C@@H](O)CN2C(=O)[C@H]([C@@H](C)O)NC1=O [ACULEACIN A] (Palmitoyl-[Orn(4R-OH,5R-OH)]T[Hyp][hTyr(3S-OH,4S-OH)]T[Pro(3S-OH,4S-Me)]; lactam 1-C)
MIC (Saccharomyces cerevisiae [1]): 0.5 µg/mL (≈ 0.483 µM) | MIC (Saccharomyces cerevisiae [2]): 0.25 µg/mL (≈ 0.241 µM) | inhibition (Saccharomyces cerevisiae [16]): inactive | inhibition (Saccharomyces cerevisiae [17]): Active | Activity (Saccharomyces cerevisiae [18]): Active | MIC (Saccharomyces cerevisiae [3]): 0.25 µg/mL (≈ 0.241 µM) | MIC (Saccharomyces cerevisiae [4]): 0.25 µg/mL (≈ 0.241 µM) | inhibition (Saccharomyces cerevisiae [19]): Active | inhibition (Saccharomyces cerevisiae [20]): Active | MIC (Saccharomyces cerevisiae [5]): 0.5 µg/mL (≈ 0.483 µM) | inhibition (Saccharomyces cerevisiae [21]): Active | MIC (Saccharomyces cerevisiae [6]): 0.5 µg/mL (≈ 0.483 µM) | MIC (Saccharomyces cerevisiae [7]): 0.125 µg/mL (≈ 0.121 µM) | inhibition (Saccharomyces cerevisiae [22]): Active | MIC (Saccharomyces cerevisiae [8]): 0.5 µg/mL (≈ 0.483 µM) | Activity (Nakaseomyces glabratus [23]): Active | inhibition (Saccharomyces cerevisiae [24]): Active | inhibition (Saccharomyces cerevisiae [25]): inactive
